CSC inhib = cancer stem cell inhibition. cancer stem cell-like cells viability, luminescence. hit rate 1.1% among 300,000. inhibition, % at 7.5 µM; in the data active = inhibition above about 75%; tested in HMLE shEcad cells
Beta cell apopt = blocks beta cell apoptosis; INS-1E cytokine-induced death, ATP luminescence, 48 h; percent of positive-control rescue, neutral wells zero; protection from apoptosis, % (no concentration beside the values); hit rate 0.8% among 300,000; AID 435005;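 active = Every replicate reaches about 75%, or at least half do and their mean reaches it too, limit read from the data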;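 also: higher means more ATP so stronger rescue from cytokine killing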
T cruzi inh = T. cruzi replication inhibition | hit rate 1.4% among 300,000 | T. cruzi beta-gal in NIH3T3, luminescence, 90 h | inhibition, % (concentration not given with the values);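 active = mean inhibition across valid replicates above about 55%, limit read from the data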;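 also: signal also drops with host cell toxicity which is not excluded here; higher percent means less beta-gal luminescence so fewer parasites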
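Assay system: NIH/3T3 host cells with β-galactosidase reporter T. cruzi; input: 5,000 host fibroblasts per well; compound: single 50 nL compound addition per well in DMSO; timing: ≥90 h infection period, 3 h prior cell attachment; measured by: GalScreen β-gal luminescence, detergent lysis, 60 min; evaluation: percent inhibition of parasite-derived β-gal signal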
PREPL inh = inhibitors of human prolyl oligopeptidase-like enzyme PREPL; Q4J6C6; recombinant PREPL, fluorescence polarization activity-based probe; inhibition, % at 5.96 µM; hit rate 0.68% among 320,000; AID 2751; in the data active = inhibition above about 43%
Target sequence (Q4J6C6 whole entry, looked up): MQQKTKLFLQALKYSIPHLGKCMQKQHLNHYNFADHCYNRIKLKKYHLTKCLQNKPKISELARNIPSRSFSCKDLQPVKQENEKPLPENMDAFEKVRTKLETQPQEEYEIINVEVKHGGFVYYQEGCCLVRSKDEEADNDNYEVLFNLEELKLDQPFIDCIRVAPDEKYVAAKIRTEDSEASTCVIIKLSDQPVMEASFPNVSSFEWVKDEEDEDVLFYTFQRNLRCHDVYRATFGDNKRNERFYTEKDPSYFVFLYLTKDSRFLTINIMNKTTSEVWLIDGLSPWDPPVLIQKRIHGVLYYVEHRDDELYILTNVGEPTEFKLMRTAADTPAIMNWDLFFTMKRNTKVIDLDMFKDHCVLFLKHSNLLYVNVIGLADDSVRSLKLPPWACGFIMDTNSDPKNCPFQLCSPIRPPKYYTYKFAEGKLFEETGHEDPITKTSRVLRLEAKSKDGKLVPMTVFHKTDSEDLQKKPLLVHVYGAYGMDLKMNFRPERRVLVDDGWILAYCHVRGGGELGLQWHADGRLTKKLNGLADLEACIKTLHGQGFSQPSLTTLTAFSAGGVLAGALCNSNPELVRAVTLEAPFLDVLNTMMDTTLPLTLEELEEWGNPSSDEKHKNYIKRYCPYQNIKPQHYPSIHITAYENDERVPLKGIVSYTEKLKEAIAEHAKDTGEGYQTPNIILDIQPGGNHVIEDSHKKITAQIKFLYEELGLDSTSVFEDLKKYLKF
CHOP inhibitor = inhibitors of CHOP induction in ER stress response. CHO-K1 CHOP-promoter luciferase, tunicamycin-induced, 15-18 h. inhibition, % at 10 µM. hit rate 3.8% among 220,000;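 active = compounds that reduced the stress-induced luciferase reporter signal by more than about 70% of percent inhibition, limit read from the data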
GRIN3A LBD mod = modulators (binders) of human NR3A ligand-binding domain. AID 1259313. NR3A LBD differential scanning fluorimetry, Tm shift; 0% = protein alone, 100% = glycine-bound protein. hit rate 2.5% among 340,000. Tm shift relative to glycine control, % at 25 µM;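 active = melting temperature shift of at least 10% of the positive control shift, at one fixed dose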
Each line names hits and unclear results; the compound was inactive in the other large screens. Compounds with a hit are over-represented: about 6.7% of the library has one in this group of screens.

Cc1cc(C(=O)COC(=O)CNC(=O)c2ccccc2)c(C)n1CC1CCCO1 (configuration not stated)	CHOP inhibitor 90.1
Cc1cc2oc(C(=O)Nc3ccc(S(=O)(=O)N4CCCC(C)C4)cc3)cc(=O)c2cc1Cl (configuration not stated)	GRIN3A LBD mod 14.1
CC(=O)Nc1cccc(NS(=O)(=O)c2c(C)noc2C)c1	none (no result: T cruzi inh, CHOP inhibitor)
Cc1ccc(NC(=O)Nc2ccc3c(c2)OCO3)nc1	none
Cc1cccn2c(=O)nc(SCC(=O)c3ccccc3)nc12	none (no result: Beta cell apopt, CHOP inhibitor)
Cc1ccc(Cl)cc1N1CCN(CC(=O)Nc2ccc(CN3CCCCC3)cc2)CC1	T cruzi inh 55
CN(C)S(=O)(=O)c1cccc(NC(=S)NNC(=O)c2cc3ccccc3cc2O)c1	GRIN3A LBD mod 21.9 (no result: T cruzi inh, CHOP inhibitor)
O=C1CC(c2ccco2)Cc2nc(Nc3nc(-c4ccccc4)c4ccccc4n3)ncc21 (configuration not stated)	CHOP inhibitor 92.8 (no result: Beta cell apopt)
O=C(Nc1cccc(O)c1)C1CC(c2ccc(Cl)cc2)=NO1 (configuration not stated)	none (no result: CHOP inhibitor)
CCCC(/C=C/c1ccc(OC(C)=O)cc1)=C1/c2ccccc2C(=O)N1c1ccccc1	CSC inhib 112 (no result: T cruzi inh, CHOP inhibitor)
O=c1[nH]nnc2cc(Cl)ccc12	none (no result: CSC inhib, Beta cell apopt, T cruzi inh, PREPL inh, CHOP inhibitor)
Cc1cc(N2CCOCC2)nc2ccc(NC(=S)NCCC(C)C)cc12	none (no result: CHOP inhibitor)
CC(C)c1ccccc1NC(=O)C1CC(=O)N(C2CCCC2)C1 (configuration not stated)	none (no result: CHOP inhibitor)
O=C(CNC(=O)c1cccc(Cl)c1)NCCCSc1ccccc1	none (no result: CHOP inhibitor)
COc1ccc(Cl)cc1NC(=O)c1nc2nc(C)cc(C(F)F)n2n1	CHOP inhibitor 73.6 (no result: CSC inhib)
CC(=O)Oc1ccc(C#C/C=C2\c3ccccc3C(=O)N2c2ccccc2)cc1	CSC inhib 134 (no result: T cruzi inh, CHOP inhibitor)
O=C(N/N=C\c1ccc([N+](=O)[O-])s1)c1cncc(Br)c1	Beta cell apopt 84, CHOP inhibitor 95
COc1ccc(-c2sc(Nc3ccccc3)n[n+]2-c2ccc(F)cc2)cc1Br	none (no result: CHOP inhibitor)
COC(=O)c1ccc(COc2ccc(Cl)cc2)o1	none (no result: CHOP inhibitor)
Cc1ccc(-c2cc3nc(-c4ccccc4)cc(N)n3n2)cc1	CHOP inhibitor 77.7, GRIN3A LBD mod 13.0
O=C1NC(=S)N/C1=C\c1ccc(N2CCOCC2)cc1	none
N#CC1=C(N)OC2=C(CCc3ccccc32)C1c1ccccc1Cl (configuration not stated)	CHOP inhibitor 87.5
CCN1C(=O)[C@@H]2[C@@H](c3ccc(-c4ccc(C(C)=O)cc4)c(OC)c3)N3CCCC[C@@]3(C(=O)OC)[C@@H]2C1=O	none (no result: CHOP inhibitor)
CC(=O)c1cccc(NC(=O)C(=O)c2cn(CC(=O)N3CCCCC3)c3ccccc23)c1	none
CC1=C(C#N)C(C(F)(F)F)(C(F)(F)F)N=C(c2ccco2)N1	Beta cell apopt 101
CC12CCC(=O)N1C(C(=O)Nc1ccc(SC(F)F)cc1)CS2 (configuration not stated)	none (no result: Beta cell apopt, CHOP inhibitor, GRIN3A LBD mod)
CCCN(CCC)CCCNC(=S)Nc1ccc2nc(N3CCCC3)cc(C)c2c1	T cruzi inh 59.4
O=C(CNC(=O)c1sc2ccccc2c1Cl)NCc1ccc(F)cc1	none (no result: CHOP inhibitor)
CC(C)CN=Cc1c(O)c([N+](=O)[O-])cc2oc3c(c12)CCCC3	CHOP inhibitor 84.1 (no result: Beta cell apopt)
COC(=O)C1=C(O)/C(=C\c2ccc(CNC(=O)C(=O)Nc3ccc(C)c(C)c3)o2)N=C1C	CHOP inhibitor 73
Cc1ccc(-c2cc3nc(-c4ccc(Br)cc4)cc(N)n3n2)cc1	GRIN3A LBD mod 39.1
Cc1cc2cccc(C)c2nc1SCC(=O)N(C)c1nc(-c2ccccc2)cs1	none
O=C(CC1SC(=NCCc2ccccc2)N(/N=C/c2cccs2)C1=O)Nc1ccc(Cl)cc1 (configuration not stated)	GRIN3A LBD mod 21
COc1ccc(-c2cc(=O)n(-c3nc4ccccc4[nH]3)[nH]2)cc1	CSC inhib 104
O=C(O)c1cccc(CSc2nnc(COc3ccccc3)o2)c1	GRIN3A LBD mod 11
CC1CCCCC1NC(=O)CN1C(=O)NC(Cc2ccccc2)(Cc2ccccc2)C1=O (configuration not stated)	none
COCCN=c1scc(-c2ccccc2)n1/N=C/c1c[nH]c2ccccc12	CHOP inhibitor 73
Cc1ccc(-n2nc3c([n+]2[O-])CCc2c-3no[n+]2[O-])cc1	CHOP inhibitor 89.9
O=C(Cc1ccc(Cl)cc1)Nc1ccc(S(=O)(=O)Nc2cnc3ccccc3n2)cc1	GRIN3A LBD mod 10.2
CC(=O)c1c(C)[nH]c(C(=O)OCc2nnc(-c3ccc([N+](=O)[O-])cc3)o2)c1C	none (no result: T cruzi inh, CHOP inhibitor)
COc1ccccc1C1=NOC(COc2ccc3c(C)cc(=O)oc3c2)C1 (configuration not stated)	CSC inhib 79
O=C(CC1CCCC1)Nc1ccc(Cl)c(S(=O)(=O)N2CCOCC2)c1	none (no result: T cruzi inh, CHOP inhibitor)
O=C(Nc1ccc(Cl)cc1)Nc1nnc(CSCc2ccccc2Cl)s1	none
CN(C(=O)Nc1ccccc1)C1CCCc2ccccc21 (configuration not stated)	none (no result: CHOP inhibitor)
CN(Cc1ccco1)C(=O)c1ccc(CNS(=O)(=O)c2ccc3c(c2)C(C)(C)C(=O)N3C)cc1	none (no result: CHOP inhibitor)
COc1ccc([N+](=O)[O-])cc1NC(=O)Nc1cccc(Cl)c1	GRIN3A LBD mod 29
Cc1ccc(S(=O)(=O)N(CC(=O)Nc2ccc(Cl)cc2)C(=O)N2CCN(C)CC2)cc1	none (no result: CSC inhib, Beta cell apopt, PREPL inh, CHOP inhibitor)
COC(=O)C1=CN(C2CCCCC2)C=C(C(=O)OC)C1c1ccc2c(c1)OCO2	T cruzi inh 62
COc1cccc(CC2(CO)CCCN(Cc3cn(C)c4ccccc34)C2)c1 (configuration not stated)	T cruzi inh 64.7
CCN(c1ccc2c(c1)OCO2)S(=O)(=O)c1cc(Br)cc2c1N(C(C)=O)CC2	T cruzi inh 63 (no result: CSC inhib, Beta cell apopt)
COc1ccc(-c2nnc(OCc3ccccc3)c3ccccc23)cc1	GRIN3A LBD mod 16
COc1ccc(CN(C)C(c2ccccc2)c2nnnn2-c2ccccc2C)c(OC)c1C (configuration not stated)	GRIN3A LBD mod 15.4
CCOc1[nH]n(-c2ccccc2)c(=O)c1C=Nc1ccc(C)cc1	CHOP inhibitor 77
COCc1c(C(=O)OC)nnn1-c1ccc(C(F)(F)F)cc1[N+](=O)[O-]	none
COCCn1nnnc1CN(CCc1ccccc1)Cc1cc2cc(OC)ccc2[nH]c1=O	PREPL inh 54 (no result: CHOP inhibitor)
CS(=O)(=O)N1CC(C(=O)O)Oc2ccc(CC(=O)O)cc21 (configuration not stated)	none
CC1CCCC(NC(=O)CSc2nnc(C(F)(F)F)n2C)C1C (configuration not stated)	none (no result: CSC inhib, T cruzi inh, CHOP inhibitor)
COc1cc(Sc2ccc(C)cc2)c(OC)cc1N	PREPL inh 47
C=CC[C@@H](CC(=O)N[C@@H](CO)Cc1ccccc1)C(=O)N[C@H](C)COC(=O)[C@@H](CC=C)Cc1ccc(F)cc1	none (no result: CSC inhib, T cruzi inh, CHOP inhibitor)
O=C(NCCCN1CCCC1=O)C(=O)NCC1OCCN1S(=O)(=O)c1ccc(Cl)cc1 (configuration not stated)	none (no result: CHOP inhibitor)

High-throughput results deposited in PubChem by several laboratories.
